Data on 50 compounds can be found in ChEMBL document CHEMBL1125252, “Synthesis and anti-HIV-1 activity of 4,5,6,7-tetrahydro-5-methylimidazo[4,5,1-jk][1,4]benzodiazepin- 2(1H)-one (TIBO) derivatives” (J Med Chem, 1991).

Experiment [1] deals with MT4. Kind of experiment: Effective concentration required to achieve 50% protection of MT-4 cells against the cytopathic effect of HIV-1; I = Inactive. It is filed as functional, cell-based, Homo sapiens. In short, it runs like this: (§1)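 MT-4 cells were infected with HIV-1 or mock-infected, then incubated with a range of test-compound concentrations. IC50 is the concentration giving 50% protection against HIV-1-induced cytopathic effect. CC50 is the concentration reducing viability of mock-infected cells by 50%. SI is CC50/IC50. Most determinations were run in duplicate and averaged.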
In general terms: Cytopathic effects are the visible damage that an infection or toxin causes in cultured cells.

Experiment [2] has as its system MT4. Kind of experiment: (§2) Cytotoxic concentration required to reduce the viability of mock-infected MT-4 cells by 50%. It is filed as functional. The conditions noted are these: Homo sapiens. The essentials:
as §1

Experiment [3] has as its system MT4. Kind of experiment: Selectivity index measured as the ratio of CC50/IC50 values. The class given is functional. In short, it runs like this: as §1
Experiment [4] has as its system Human immunodeficiency virus 1. Kind of experiment: Effective concentration required to achieve 50% protection of MT-4 cells against the cytopathic effect of HIV-1. The note with it: Human immunodeficiency virus 1, MT4. The class given is functional, organism-based. In short, it runs like this: as §1
The subject of experiment [5] is MT4. Described as §2. The class given is functional, cell-based. The note with it: Homo sapiens. In short, it runs like this:
as §1

What is called IC50 is the point on the concentration scale where inhibition reaches its midpoint. A low value points to greater potency. For orientation: CC50 means the concentration that lowers cell viability or growth by half. High values mean better tolerance by the cells, low ones harm at low concentration. As to `C[C@H]1Cn2c(O)nc3cccc(c32)CN1`, in experiment [1], the 50% inhibitory concentration (IC50) entry is recorded as “Not Active”. This compound yielded a CC50 in experiment [2] of 901 µM.
As to `C=C(C)CN1Cc2cccc3[nH]c(=O)n(c23)C[C@@H]1C`, the Selectivity index in experiment [3] amounted to 11. Moreover, inhibition in experiment [4] was half-maximal at 19 µM (IC50). This compound came in with a half-maximal cytotoxic concentration (CC50) in experiment [2] of 222 µM.
As to `CCN1Cc2cccc3nc(O)n(c23)CC1C` (configuration not stated), in experiment [1], the IC50 entry was “Not Active”. In addition, in experiment [2], the CC50 was 592 µM.
For `CC1Cn2c(O)nc3cccc(c32)CN1Cc1ccc[nH]1` (configuration not stated) the same measures were “Not Active” and 92 µM.
`CCCCN1Cc2cccc3nc(O)n(c23)CC1C` (configuration not stated): the Selectivity index in experiment [3] was determined as 5. The same compound yielded an IC50 in experiment [4] of 100 µM. Further, in experiment [2], the CC50 is 501 µM.
As to `CC(C)CN1Cc2cccc3nc(O)n(c23)CC1C` (configuration not stated), the IC50 result in experiment [1] is listed as “Not Active”. The same compound yielded a CC50 in experiment [2] of 82 µM.
For `C=C(CN1Cc2cccc3nc(O)n(c23)CC1C)C(C)C` (configuration not stated) the same measures were “Not Active” and 18 µM.
As to `CC(C)=C(C)CN1Cc2cccc3nc(O)n(c23)CC1C` (configuration not stated), in experiment [1], the IC50 result is given as “Not Active”. Further, in experiment [2], the CC50 is greater than 876 µM.
In the case of `CC1Cn2c(O)nc3cccc(c32)CN1C/C=C\c1ccccc1` (configuration not stated), the Selectivity index in experiment [3] is given as 3. This compound displayed a 50% inhibitory concentration (IC50) in experiment [4] of 122 µM. The same compound gave a CC50 in experiment [2] of 388 µM.
Regarding `C/C=C/C=C/CN1Cc2cccc3nc(O)n(c23)CC1C` (configuration not stated), the IC50 entry in experiment [1] is recorded as “Not Active”. The compound further came in with a CC50 in experiment [2] of 378 µM.
In experiment [4], `COC(=O)CN1Cc2cccc3nc(O)n(c23)CC1C` (configuration not stated) came in with a half-maximal inhibitory concentration (IC50) of 855 µM. In experiment [2], this compound displayed a CC50 of 925 µM.
For `C#CCN1Cc2cccc3nc(O)n(c23)CC1C` (configuration not stated) the same measures were 580 µM and 990 µM.
`CC(C)=CCN1Cc2cccc3nc(O)n(c23)C[C@H]1C`: the Selectivity index in experiment [3] was found to be 20. Moreover, the IC50 in experiment [4] turned out to be 22 µM. The midpoint of cytotoxicity in experiment [2], the CC50, lay at 450 µM.
For `C=C(CC)CN1Cc2cccc3nc(O)n(c23)CC1C` (configuration not stated) the same measures were 2, 37 µM and 66 µM.
For `CC1Cn2c(O)nc3cccc(c32)CN1C/C=C/c1ccccc1` (configuration not stated), the IC50 entry in experiment [1] is reported as “Not Active”. The CC50 in experiment [2] is greater than 783 µM.
For `CC(=O)CN1Cc2cccc3nc(O)n(c23)CC1C` (configuration not stated) the same measures were “Not Active” and 760 µM.
Take `C=CC(=C)CN1Cc2cccc3nc(O)n(c23)CC1C` (configuration not stated): in experiment [3], the Selectivity index stood at 4. The compound also showed an IC50 in experiment [4] of 71 µM. The CC50 in experiment [2] came out at 290 µM.
On to `C=C(CN1Cc2cccc3nc(O)n(c23)CC1C)c1ccccc1` (configuration not stated), for which the 50% inhibitory concentration (IC50) result in experiment [1] is given as “Not Active”. The cytotoxic concentration (CC50) in experiment [2] came to 3 µM.
On to `C/C=C(/C)CN1Cc2cccc3nc(O)n(c23)CC1C` (configuration not stated), for which the Selectivity index in experiment [3] was determined as 4. Also, half-maximal inhibition in experiment [4] (IC50) required 29 µM. Moreover, in experiment [2], the CC50 is 106 µM.
For `C=CCCN1Cc2cccc3nc(O)n(c23)CC1C` (configuration not stated) the same measures were 11, 50 µM and 552 µM.
Take `CC1Cn2c(O)nc3cccc(c32)CN1CC#N` (configuration not stated): the IC50 result in experiment [1] is given as “Not Active”. For the same compound, in experiment [2], the cytotoxic concentration (CC50) turned out to be 508 µM.
On to `C/C=C/CN1Cc2cccc3nc(O)n(c23)CC1C` (configuration not stated), for which the Selectivity index in experiment [3] is 8. The same compound had an IC50 in experiment [4] of 58 µM. The same compound showed a CC50 in experiment [2] of 443 µM.
As for `C=CCN1Cc2cccc3[nH]c(=O)n(c23)C[C@H]1C`, the IC50 entry in experiment [1] was “Not Active”. The CC50 in experiment [5] stood at 592 µM.
As to `C#CC(C)=CCN1Cc2cccc3nc(O)n(c23)CC1C` (configuration not stated), in experiment [1], the IC50 result was “Not Active”. Also, it took 707 µM to reach half-maximal cytotoxicity in experiment [2] (CC50).
For `C[C@@H]1Cn2c(O)nc3cccc(c32)CN1` the same measures were “Not Active” and 901 µM.
As for `CC(C)=CCN1Cc2cccc3nc(O)n(c23)C[C@@H]1C`, the Selectivity index in experiment [3] was 105. Besides, the IC50 in experiment [4] worked out at 4 µM. The compound also returned a cytotoxic concentration (CC50) in experiment [2] of 427 µM.
For `CC1Cn2c(O)nc3cccc(c32)CN1CC1CC1` (configuration not stated) the same measures were 13, 44 µM and 588 µM.
For `C=CCN1Cc2cccc3[nH]c(=O)n(c23)CC1C` (configuration not stated) the same measures were 10, 70 µM and 670 µM.
Regarding `C=C(Cc1ccccc1)CN1Cc2cccc3nc(O)n(c23)CC1C` (configuration not stated), the half-maximal inhibitory concentration (IC50) result in experiment [1] is “Not Active”. This compound also gave a CC50 in experiment [2] of 572 µM.
Take `C/C=C\CN1Cc2cccc3nc(O)n(c23)CC1C` (configuration not stated): the Selectivity index in experiment [3] was determined as 16. For the same compound, 35 µM corresponded to half-maximal inhibition in experiment [4] (IC50). The compound also registered a half-maximal cytotoxic concentration (CC50) in experiment [2] of 560 µM.
As for `C=C(CN1Cc2cccc3nc(O)n(c23)CC1C)C(=O)OCC` (configuration not stated), the concentration for half-maximal inhibition (IC50) entry in experiment [1] was “Not Active”. The midpoint of cytotoxicity in experiment [2], the CC50, lay at 3 µM.
As to `CC(C)N1Cc2cccc3nc(O)n(c23)CC1C` (configuration not stated), the half-maximal inhibitory concentration (IC50) entry in experiment [1] is on record as “Not Active”. The compound further displayed a CC50 in experiment [2] of 65 µM.
With `C#C/C=C/CN1Cc2cccc3nc(O)n(c23)CC1C` (configuration not stated), the IC50 result in experiment [1] is listed as “Not Active”. In experiment [2], this compound gave a CC50 of 370 µM.
For `C#C/C(C)=C/CN1Cc2cccc3nc(O)n(c23)CC1C` (configuration not stated) the same measures were “Not Active” and 18 µM.
For `CC1Cn2c(O)nc3cccc(c32)CN1CCO` (configuration not stated) the same measures were “Not Active” and 776 µM.
Turning to `CC1Cn2c(O)nc3cccc(c32)CN1CC1=CCCCC1` (configuration not stated), the IC50 result in experiment [1] was “Not Active”. In experiment [2], this compound displayed a cytotoxic concentration (CC50) of 212 µM.
For `CC1Cn2c(O)nc3cccc(c32)CN1Cc1ncc[nH]1` (configuration not stated) the same measures were “Not Active” and 685 µM.
For `CC(C)=CCC/C(C)=C\CN1Cc2cccc3nc(O)n(c23)CC1C` (configuration not stated) the same measures were “Not Active” and 44 µM.
In the case of `C=C(Br)CN1Cc2cccc3nc(O)n(c23)CC1C` (configuration not stated), the Selectivity index in experiment [3] was determined as 7. This compound also registered an IC50 in experiment [4] of 62 µM. For the same compound, half-maximal cytotoxicity in experiment [2] (CC50) was put at 416 µM.
For `C=CCN1Cc2cccc3[nH]c(=O)n(c23)C[C@@H]1C` the same measures were 10, 66 µM and 670 µM.
As for `CC(=O)N1Cc2cccc3nc(O)n(c23)CC1C` (configuration not stated), the 50% inhibitory concentration (IC50) entry in experiment [1] is given as “Not Active”. Moreover, it took 175 µM to reach half-maximal cytotoxicity in experiment [2] (CC50).
`CC1Cn2c(O)nc3cccc(c32)CN1Cc1ccco1` (configuration not stated): the Selectivity index in experiment [3] came out at 5. The same compound returned an IC50 in experiment [4] of 106 µM. In experiment [2], this compound registered a cytotoxic concentration (CC50) of 529 µM.
With `CC(C)OCCN1Cc2cccc3nc(O)n(c23)CC1C` (configuration not stated), the IC50 result in experiment [1] was “Not Active”. This compound also registered a CC50 in experiment [2] of 504 µM.
For `COC(=O)/C=C/CN1Cc2cccc3nc(O)n(c23)CC1C` (configuration not stated) the same measures were “Not Active” and 252 µM.
Turning to `C=C(C)CN1Cc2cccc3[nH]c(=O)n(c23)CC1C` (configuration not stated), in experiment [3], the Selectivity index was 15. In experiment [4], this compound gave a 50% inhibitory concentration (IC50) of 47 µM. The compound also had a CC50 in experiment [2] of 665 µM.
For `CCCN1Cc2cccc3[nH]c(=O)n(c23)CC1C` (configuration not stated) the same measures were 8, 90 µM and 722 µM.
For `CC(C)=CCN1Cc2cccc3nc(O)n(c23)CC1C` (configuration not stated) the same measures were 33, 12.5 µM and 416 µM.
For `C(=NC1CCCCC1)=NC1CCCCC1` [DICYCLOHEXYLCARBODIIMIDE] the same measures were 1693, 0.137 µM and 232 µM.
With `O=c1[nH]cnc2c1ncn2[C@H]1CC[C@@H](CO)O1` [DIDANOSINE], the Selectivity index in experiment [3] stood at 191. Besides, in experiment [4], the IC50 was 5.5 µM. Moreover, it took 1050 µM to reach half-maximal cytotoxicity in experiment [2] (CC50).
For `Cc1cn([C@H]2C[C@H](N=[N+]=[N-])[C@@H](CO)O2)c(=O)[nH]c1=O` [ZIDOVUDINE] the same measures were 6200, 0.0015 µM and 9.3 µM.
